Results: ChEMBL document CHEMBL1667806, “Synthesis and evaluation of anti-tubercular activity of new dithiocarbamate sugar derivatives” (2011)
Converted amounts (≈) assume the structure as drawn.

What was measured:
[1] = microbe, parasite or virus in culture; format: functional, Mycobacterium bovis BCG str. Tokyo 172; conditions: Mycobacterium tuberculosis variant bovis BCG
[2] = system: Mycobacterium tuberculosis; test: Antimycobacterial activity against Mycobacterium tuberculosis H37Rv; format: functional
[3] = system: Mycolicibacterium smegmatis; test: microbe, parasite or virus in culture; format: functional; conditions: JATA 64.01
Mycobacterium avium = test: microbe, parasite or virus in culture; format: functional, Mycobacterium avium subsp. avium ATCC 25291; conditions: ATCC 2529
[4] = microbe, parasite or virus in culture; format: functional, Mycobacterium avium subsp. hominissuis; conditions: Mycobacterium avium, 104
Staphylococcus aureus [5] = test: Antimicrobial activity against Staphylococcus aureus; format: functional
Staphylococcus aureus [6] = test: microbe, parasite or virus in culture; format: functional; conditions: 873
Escherichia coli [7] = test: Antimicrobial activity against Escherichia coli DH5alpha; format: functional; conditions: DH5[alpha]
[8] = system: Mycobacterium tuberculosis; test: Antimycobacterial activity against drug-sensitive Mycobacterium tuberculosis isolate 3; format: functional
Method in brief: (§1)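 MIC by broth dilution in Middlebrook 7H9 broth supplemented with albumin, dextrose and catalase.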

[9] = system: Mycobacterium tuberculosis; test: Antimycobacterial activity against drug-sensitive Mycobacterium tuberculosis isolate 13; format: functional
Method in brief: as §1

Staphylococcus aureus [10] = test: Antimicrobial activity against drug-sensitive Staphylococcus aureus 209PJC-1; format: functional
[11] = system: Mycobacterium tuberculosis; test: Antimycobacterial activity against drug-sensitive Mycobacterium tuberculosis isolate 8; format: functional
Method in brief: as §1

Staphylococcus aureus [12] = test: Antimicrobial activity against drug-sensitive Staphylococcus aureus RN4220; format: functional
[13] = system: Mycobacterium tuberculosis; test: Antimycobacterial activity against drug-sensitive Mycobacterium tuberculosis isolate 17; format: functional
Method in brief: as §1

[14] = system: Mycobacterium tuberculosis; test: Antimycobacterial activity against drug-sensitive Mycobacterium tuberculosis isolate 14; format: functional
Method in brief: as §1

[15] = system: Mycobacterium tuberculosis; test: Antimycobacterial activity against drug-sensitive Mycobacterium tuberculosis isolate 20; format: functional
Method in brief: as §1

[16] = system: Mycobacterium tuberculosis; test: Antimycobacterial activity against drug-sensitive Mycobacterium tuberculosis isolate 1; format: functional
[17] = system: Mycobacterium tuberculosis; test: Antimycobacterial activity against drug-sensitive Mycobacterium tuberculosis isolate 5; format: functional
Method in brief: as §1

Escherichia coli [18] = test: Antimicrobial activity against drug-sensitive Escherichia coli JM109; format: functional
[19] = system: Mycobacterium tuberculosis; test: Antimycobacterial activity against drug-sensitive Mycobacterium tuberculosis isolate 2; format: functional
Method in brief: as §1

[20] = system: Mycobacterium tuberculosis; test: Antimycobacterial activity against drug-sensitive Mycobacterium tuberculosis isolate 10; format: functional
Method in brief: as §1

[21] = system: Mycobacterium tuberculosis; test: Antimycobacterial activity against drug-sensitive Mycobacterium tuberculosis isolate 9; format: functional
Method in brief: as §1

[22] = system: Mycobacterium tuberculosis; test: Antimycobacterial activity against drug-sensitive Mycobacterium tuberculosis isolate 6; format: functional
Method in brief: as §1

[23] = system: Mycobacterium tuberculosis; test: Antimycobacterial activity against drug-sensitive Mycobacterium tuberculosis isolate 16; format: functional
Method in brief: as §1

Pseudomonas aeruginosa = test: Antibacterial activity against drug-sensitive Pseudomonas aeruginosa PAO1; format: functional
[24] = system: Mycobacterium tuberculosis; test: Antimycobacterial activity against drug-sensitive Mycobacterium tuberculosis isolate 15; format: functional
Method in brief: as §1

Enterococcus faecalis [25] = test: Antimicrobial activity against AGs-resistant Enterococcus faecalis ATCC 19434; format: functional
[26] = system: Mycobacterium tuberculosis; test: Antimycobacterial activity against drug-sensitive Mycobacterium tuberculosis isolate 4; format: functional
Method in brief: as §1

[27] = system: Mycobacterium tuberculosis; test: Antimycobacterial activity against drug-sensitive Mycobacterium tuberculosis isolate 11; format: functional
Method in brief: as §1

Enterococcus faecalis [28] = test: Antimicrobial activity against AGs-resistant Enterococcus faecalis ATCC 19433; format: functional
[29] = system: Mycobacterium tuberculosis; test: Antimycobacterial activity against drug-sensitive Mycobacterium tuberculosis isolate 19; format: functional
Method in brief: as §1

Staphylococcus aureus [30] = test: Antimicrobial activity against methicillin-resistant Staphylococcus aureus MF490; format: functional
Klebsiella pneumoniae = test: Antibacterial activity against […] Klebsiella pneumoniae ATCC BAA-1705; format: functional
[31] = system: Mycobacterium tuberculosis; test: Antimycobacterial activity against drug-sensitive Mycobacterium tuberculosis isolate 12; format: functional
Method in brief: as §1

[32] = system: Mycobacterium tuberculosis; test: Antimycobacterial activity against drug-sensitive Mycobacterium tuberculosis isolate 7; format: functional
Method in brief: as §1

[33] = system: Mycobacterium tuberculosis; test: Antimycobacterial activity against drug-sensitive Mycobacterium tuberculosis isolate 18; format: functional
Method in brief: as §1

SMILES: CCN(CC)C(=S)[S-].[Na+] [DITIOCARB SODIUM]
- MIC [1]: 3.13 µg/mL
- MIC [2]: 3.13 µg/mL
- MIC [3]: > 100 µg/mL

SMILES: CC[C@@H](CO)NCCN[C@@H](CC)CO [ETHAMBUTOL]
- MIC [1]: 1.5 µg/mL (≈ 7.34 µM)
- MIC [2]: 2.5 µg/mL (≈ 12.2 µM)
- MIC (Mycobacterium avium): 1.6 µg/mL (≈ 7.83 µM)
- MIC [4]: 1.6 µg/mL (≈ 7.83 µM)
- MIC (Staphylococcus aureus [5]): > 100 µg/mL
- MIC (Staphylococcus aureus [6]): > 100 µg/mL
- MIC (Escherichia coli [7]): > 100 µg/mL

SMILES: C[C@@H](O)[C@H]1C(=O)N2C(C(=O)O)=C(SCCNC=N)C[C@H]12 [IMIPENEM ANHYDROUS]
- MIC [1]: 3.13 µg/mL (≈ 10.5 µM)
- MIC [2]: 3.13 µg/mL (≈ 10.5 µM)
- MIC (Staphylococcus aureus [5]): 0.1 µg/mL (≈ 0.334 µM)
- MIC (Staphylococcus aureus [6]): 0.1 µg/mL (≈ 0.334 µM)
- MIC (Escherichia coli [7]): 0.1 µg/mL (≈ 0.334 µM)

SMILES: NNC(=O)c1ccncc1 [ISONIAZID]
- MIC [1]: 0.04 µg/mL (≈ 0.292 µM)
- MIC [2]: 0.04 µg/mL (≈ 0.292 µM)
- MIC (Mycobacterium avium): 3.13 µg/mL (≈ 22.8 µM)
- MIC [4]: 1.56 µg/mL (≈ 11.4 µM)
- MIC (Staphylococcus aureus [5]): > 100 µg/mL
- MIC (Staphylococcus aureus [6]): > 100 µg/mL
- MIC (Escherichia coli [7]): > 100 µg/mL

SMILES: NC[C@H]1O[C@H](O[C@H]2[C@H](O)[C@@H](O[C@H]3O[C@H](CO)[C@@H](O)[C@H](N)[C@H]3O)[C@H](N)C[C@@H]2N)[C@H](O)[C@@H](O)[C@@H]1O [KANAMYCIN]
- MIC [1]: 0.3 µg/mL (≈ 0.619 µM)
- MIC [2]: 1.56 µg/mL (≈ 3.22 µM)
- MIC (Mycobacterium avium): 3.13 µg/mL (≈ 6.46 µM)
- MIC [4]: 3.13 µg/mL (≈ 6.46 µM)
- MIC (Staphylococcus aureus [5]): 12.5 µg/mL (≈ 25.8 µM)
- MIC (Staphylococcus aureus [6]): > 100 µg/mL
- MIC (Escherichia coli [7]): 12.5 µg/mL (≈ 25.8 µM)

SMILES: CC(=O)N[C@@H]1[C@@H](O)[C@H](O)[C@@H](CO)O[C@H]1O [N-ACETYLGLUCOSAMINE]
- MIC [1]: > 100 µg/mL
- MIC [2]: > 100 µg/mL
- MIC (Mycobacterium avium): > 100 µg/mL
- MIC [4]: > 100 µg/mL
- MIC (Staphylococcus aureus [5]): > 100 µg/mL
- MIC (Staphylococcus aureus [6]): > 100 µg/mL
- MIC (Escherichia coli [7]): > 100 µg/mL

SMILES: CC1(C)S[C@@H]2[C@H](NC(=O)Cc3ccccc3)C(=O)N2[C@H]1C(=O)O [PENICILLIN G]
- MIC [1]: 500 µg/mL (≈ 1500 µM)
- MIC [2]: 500 µg/mL (≈ 1500 µM)
- MIC (Staphylococcus aureus [5]): 31.3 µg/mL (≈ 93.6 µM)
- MIC (Staphylococcus aureus [6]): > 500 µg/mL
- MIC (Escherichia coli [7]): 25 µg/mL (≈ 74.8 µM)

SMILES: N.S=C(S)N1CCCC1 [PYRROLIDINE DITHIOCARBAMIC ACID, AMMONIUM SALT]
- MIC [8]: 0.2 µg/mL
- MIC [9]: 0.4 µg/mL
- MIC [1]: 0.4 µg/mL
- MIC (Staphylococcus aureus [10]): 8 µg/mL
- MIC [11]: 0.4 µg/mL
- MIC (Staphylococcus aureus [12]): 8 µg/mL
- MIC [13]: 0.2 µg/mL
- MIC [14]: 0.2 µg/mL
- MIC [2]: 0.2 µg/mL
- MIC [15]: 0.4 µg/mL
- MIC [16]: 0.2 µg/mL
- MIC [17]: 0.2 µg/mL
- MIC (Escherichia coli [18]): > 32 µg/mL
- MIC [19]: 0.2 µg/mL
- MIC [20]: 0.2 µg/mL
- MIC (Mycobacterium avium): 3.13 µg/mL
- MIC [21]: 0.2 µg/mL
- MIC [22]: 0.2 µg/mL
- MIC [23]: 0.2 µg/mL
- MIC [4]: 3.13 µg/mL
- MIC (Pseudomonas aeruginosa): > 32 µg/mL
- MIC [24]: 0.2 µg/mL
- MIC [3]: > 100 µg/mL
- MIC (Enterococcus faecalis [25]): 32 µg/mL
- MIC [26]: 0.2 µg/mL
- MIC [27]: 0.2 µg/mL
- MIC (Enterococcus faecalis [28]): 32 µg/mL
- MIC [29]: 0.4 µg/mL
- MIC (Staphylococcus aureus [30]): 8 µg/mL
- MIC (Klebsiella pneumoniae): > 32 µg/mL
- MIC (Staphylococcus aureus [5]): 12.5 µg/mL
- MIC [31]: 0.2 µg/mL
- MIC (Staphylococcus aureus [6]): 12.5 µg/mL
- MIC [32]: 0.4 µg/mL
- MIC (Escherichia coli [7]): 12.5 µg/mL
- MIC [33]: 0.2 µg/mL

SMILES: CO[C@H]1/C=C/O[C@@]2(C)Oc3c(C)c(O)c4c(O)c(c(/C=N/N5CCN(C)CC5)c(O)c4c3C2=O)NC(=O)/C(C)=C\C=C\[C@H](C)[C@H](O)[C@@H](C)[C@@H](O)[C@@H](C)[C@H](OC(C)=O)[C@@H]1C [RIFAMPIN]
- MIC [1]: 0.004 µg/mL (≈ 0.00486 µM)
- MIC [2]: 0.004 µg/mL (≈ 0.00486 µM)
- MIC (Mycobacterium avium): < 0.05 µg/mL
- MIC [4]: 0.25 µg/mL (≈ 0.304 µM)
- MIC (Staphylococcus aureus [5]): 0.002 µg/mL (≈ 0.00243 µM)
- MIC (Staphylococcus aureus [6]): 0.004 µg/mL (≈ 0.00486 µM)
- MIC (Escherichia coli [7]): 50 µg/mL (≈ 60.8 µM)

SMILES: CN(C)C(=S)[S-].[Na+] [SODIUM DIMETHYLCARBAMODITHIOATE]
- MIC [1]: 1.56 µg/mL
- MIC [2]: 1.56 µg/mL
- MIC (Mycobacterium avium): > 100 µg/mL
- MIC [4]: > 100 µg/mL
- MIC [3]: > 100 µg/mL
- MIC (Staphylococcus aureus [5]): > 100 µg/mL
- MIC (Staphylococcus aureus [6]): > 100 µg/mL
- MIC (Escherichia coli [7]): > 100 µg/mL

SMILES: CN[C@@H]1[C@H](O[C@H]2[C@H](O[C@H]3[C@H](O)[C@@H](O)[C@H](N=C(N)N)[C@@H](O)[C@@H]3N=C(N)N)O[C@@H](C)[C@]2(O)C=O)O[C@@H](CO)[C@H](O)[C@H]1O [STREPTOMYCIN]
- MIC [1]: 0.2 µg/mL (≈ 0.344 µM)
- MIC [2]: 0.39 µg/mL (≈ 0.671 µM)
- MIC (Mycobacterium avium): 3.13 µg/mL (≈ 5.38 µM)
- MIC [4]: 1.56 µg/mL (≈ 2.68 µM)
- MIC (Staphylococcus aureus [5]): 50 µg/mL (≈ 86 µM)
- MIC (Staphylococcus aureus [6]): > 100 µg/mL
- MIC (Escherichia coli [7]): 50 µg/mL (≈ 86 µM)
